Converted amounts (≈) assume the structure as drawn.
What was measured:
[1] = system: Cryptococcus gattii; test: Antifungal activity against Cryptococcus neoformans var. gattii after 48 hrs by microbroth dilution method; assay type: functional, Cryptococcus bacillisporus
Summary of the method: (§1)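 Microbroth dilution in Antibiotic Medium #3. Test agent in DMSO serially diluted 2-fold across 12 wells. Overnight yeast cultures diluted to OD 0.01−0.02 and added to the wells, final volume 200 μL. Incubated at 35 °C for 48 h, then growth read as OD at 600 nm.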

[2] = system: Candida albicans; test: Antifungal activity against Candida albicans ATCC 14503 after 48 hrs by microbroth dilution method; assay type: functional; conditions: ATCC 14503, 48 h; summary of the method: as §1
[3] = system: Pichia kudriavzevii; test: Antifungal activity against Candida krusei after 48 hrs by microbroth dilution method; assay type: functional; summary of the method: as §1
[4] = system: Nakaseomyces glabratus; test: Antifungal activity against Candida glabrata after 48 hrs by microbroth dilution method; assay type: functional; summary of the method: as §1
[5] = system: Staphylococcus aureus; test: Antibacterial activity against Staphylococcus aureus at 80 ug by disk diffusion method; assay type: functional; conditions: read-out: IZ

MIC50 [1] [µM] | MIC90 [1] [µM] | MIC50 [2] [µM] | MIC90 [2] [µM] | MIC50 [3] [µM] | MIC90 [3] [µM] | MIC50 [4] [µM] | MIC90 [4] [µM] | Structure (SMILES) | zone of inhibition at 80 µg/disc [5] [mm]
1.2 (≈ 0.471 µg/mL) | 2.3 (≈ 0.903 µg/mL) | 22 (≈ 8.64 µg/mL) | 32 (≈ 12.6 µg/mL) |  |  |  |  | CCCCCCC[C@H]1NC(=N)N2CCCC2=C1C(=O)OCCCCNC(=N)N | 
1.1 (≈ 0.463 µg/mL) | 2.6 (≈ 1.09 µg/mL) | 11 (≈ 4.63 µg/mL) | 22 (≈ 9.25 µg/mL) | 11 (≈ 4.63 µg/mL) | 24 (≈ 10.1 µg/mL) | 6.1 (≈ 2.57 µg/mL) | 27 (≈ 11.4 µg/mL) | CCCCCCCCC[C@H]1NC(=N)N2CCCC2=C1C(=O)OCCCCNC(=N)N | 
0.85 (≈ 0.346 µg/mL) | 2.2 (≈ 0.894 µg/mL) | 14 (≈ 5.69 µg/mL) | 26 (≈ 10.6 µg/mL) |  |  |  |  | CCCCCCCC[C@H]1NC(=N)N2CCCC2=C1C(=O)OCCCCNC(=N)N | 
2.5 (≈ 0.911 µg/mL) | 4.9 (≈ 1.79 µg/mL) | 39 (≈ 14.2 µg/mL) | 49 (≈ 17.9 µg/mL) | 34 (≈ 12.4 µg/mL) | 59 (≈ 21.5 µg/mL) | 17 (≈ 6.2 µg/mL) | 41 (≈ 14.9 µg/mL) | CCCCC[C@H]1NC(=N)N2CCCC2=C1C(=O)OCCCCNC(=N)N | 8
0.055 (≈ 0.0508 µg/mL) | 0.12 (≈ 0.111 µg/mL) | 0.037 (≈ 0.0342 µg/mL) | 0.29 (≈ 0.268 µg/mL) | 0.17 (≈ 0.157 µg/mL) | 0.23 (≈ 0.213 µg/mL) | 0.098 (≈ 0.0906 µg/mL) | 0.25 (≈ 0.231 µg/mL) | C[C@@H]1[C@H](O)[C@@H](C)/C=C/C=C/C=C/C=C/C=C/C=C/C=C/[C@H](O[C@@H]2O[C@H](C)[C@@H](O)[C@H](N)[C@@H]2O)C[C@@H]2O[C@](O)(C[C@@H](O)C[C@@H](O)[C@H](O)CC[C@@H](O)C[C@@H](O)CC(=O)O[C@H]1C)C[C@H](O)[C@H]2C(=O)O [AMPHOTERICIN B] | 

Reference: ChEMBL document CHEMBL3576834, “Antipodal crambescin A2 homologues from the marine sponge Pseudaxinella reticulata. Antifungal structure-activity relationships” (2015)
